In brackets after ≈: the same amount, converted by molar mass. Positions of bridges follow the written chain, without caps; N, C: chain ends. Residues, ends and D or L forms follow the SMILES beside them.
What was measured:
[1] = test system: Salmonella typhimurium; experiment: Antibacterial activity against Salmonella typhimurium ATCC 14028 incubated for 16 to 18 hrs at pH 7.2 by broth microdilution method; assay type: functional, Salmonella enterica subsp. enterica serovar Typhimurium; conditions: Salmonella enterica
Procedure, shortened: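 Broth microdilution in MH broth. S. Typhimurium ATCC14028 was grown overnight at 37 °C to semi-log phase, pelleted, and diluted to OD600 0.01; final inoculum was 5 × 10^5 CFU/mL. Plates were incubated 16–18 h at 37 °C. MIC is the lowest peptide concentration with no visible growth. Data are in duplicate from at least two independent experiments.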

[2] = test system: Salmonella typhimurium; experiment: Antibacterial activity against Salmonella typhimurium ATCC 14028 using 1 hr cathepsin B pre-treated compound at pH 5 incubated for 16 to 18 hrs at by broth microdilution method; assay type: functional, Salmonella enterica subsp. enterica serovar Typhimurium; conditions: Salmonella enterica
Procedure, shortened: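 Cathepsin B (bovine spleen, 10 µg/mL) was added for 1 h at 37 °C, and the reaction was stopped with 9 volumes of MHB. MIC was then run by broth microdilution (5 × 10^5 CFU/mL, 16–18 h, 37 °C) in medium adjusted to pH 5.0.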

[3] = test system: Salmonella typhimurium; experiment: Antibacterial activity against Salmonella typhimurium ATCC 14028 assessed as time duration for reduction in growth using cathepsin B pre-treated compound at 1 to 2 MIC incubated for 1 to 24 hrs by time kill assay; assay type: functional, Salmonella enterica subsp. enterica serovar Typhimurium
Procedure, shortened: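 Time-kill of cathepsin B-pretreated peptide (1 h, 37 °C, pH 5 buffer). Mid-log S. Typhimurium at 10^5 CFU/mL was exposed to 1× and 2× MIC at 37 °C with shaking at 250 rpm. Samples were taken every 2 h, serially diluted and plate-counted. N6 and ciprofloxacin served as controls.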

[4] = Cytotoxicity in mouse RAW264.7 assessed as cell survival at 100 uM incubated for 8 hrs by MTT assay; assay type: cell-based; conditions: RAW264.7 cells, read-out: Survival
Procedure, shortened: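 RAW264.7 cells seeded at 2.5 × 10^4 cells/well, cultured 24 h, then exposed for 8 h to 2-fold dilutions from 100 to 0.625 µM. MTT at 5 mg/mL added for 4 h, formazan dissolved in DMSO, absorbance read at 570 nm. Untreated cells served as control. Samples run in triplicate.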

[5] = Induction of hemolysis in mouse RBC at 100 uM incubated for 1 hrs at 37 degC; assay type: cell-based, Erythrocyte; conditions: red blood cells (erythrocytes), read-out: Activity
Procedure, shortened: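 Fresh mouse erythrocytes were washed three times in 0.9% NaCl, and an 8% suspension was incubated with peptide (2-fold dilutions, 100 to 0.3125 µM) for 1 h at 37 °C. Released hemoglobin was read at 540 nm. 1% Triton X-100 defined 100% lysis; polymyxin served as positive control and NaCl as negative.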

[6] = Drug localisation in cytosol of mouse RAW264.7 using FITC-labeled compound at 5 uM incubated for 2 hrs by confocal microscopy; assay type: ADME, cell-based
Procedure, shortened: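 RAW264.7 cells were plated for 18 h at 37 °C, then given 5 µM FITC or FITC-labeled peptide for 2 h. Nuclei were stained with Hoechst 33342 and membranes with FM 4-64 (each 5 µg/mL) for 30 min at 37 °C. Cells were PBS-washed and imaged by confocal fluorescence microscopy.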

[7] = Drug uptake in mouse RAW264.7 using FITC-labeled compound at 5 uM incubated for 2 hrs by flow cytometry; assay type: ADME, cell-based; conditions: raw264.7, 2 h
Procedure, shortened: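 Confluent RAW264.7 cells were resuspended in PBS and incubated at 37 °C with 5 µM FITC-labeled peptide. Samples taken at 0.5 h and 2 h were quenched with 0.4% Trypan blue for extracellular fluorescence. Uptake (percent internalized cells) was read by flow cytometry, with free FITC as negative control.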

[8] = Drug internalization in mouse RAW264.7 using FITC-labeled compound at 2 uM pre-incubated for 1 hr with clathrin-mediated endocytosis inhibitor chlorpromazine followed by compound addition and subsequent incubation for 2 hrs by flow cytometry; assay type: ADME, cell-based; conditions: raw264.7, 2 h
Procedure, shortened: (§1)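 RAW264.7 cells were pretreated 1 h at 37 °C with 3 mM amiloride, 20 µM nocodazole, 6 µg/mL chlorpromazine or 5 mM MβCD. FITC-labeled peptide was then added for 2 h at 37 °C. Extracellular fluorescence was quenched with 0.4% Trypan blue and intracellular fluorescence read by flow cytometry against an untreated control.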

[9] = Drug internalization in mouse RAW264.7 using FITC-labeled compound at 2 uM pre-incubated for 1 hr with tubulin polymerization inhibitor nocodazole followed by compound addition and subsequent incubation for 2 hrs by flow cytometry; assay type: ADME, cell-based; conditions: raw264.7, 2 h; procedure, shortened: as §1
[10] = test system: Salmonella typhimurium; experiment: Bactericidal activity against 2 hrs-gentamicin pre-exposed Salmonella typhimurium ATCC 14028 assessed as reduction colony forming units at 20 uM incubated for 10 hrs; assay type: functional, Salmonella enterica subsp. enterica serovar Typhimurium
Procedure, shortened: (§2)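 Macrophage protection assay. RAW264.7 cells (5 × 10^4/well, 24 h) were infected with S. Typhimurium ATCC14028 at MOI 10 for 1 h in DMEM/10% FBS, exposed to 100 µg/mL gentamicin for 2 h at 37 °C, and PBS-washed. Peptides in DMEM/10% FBS were added for 10 h. Cells were lysed with 0.1% Triton X-100 and CFU plated; log10 CFU reduction versus untreated cells. Three replicates; two independent experiments; one-way ANOVA with Tukey.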

[11] = test system: Salmonella typhimurium; experiment: Bactericidal activity against 2 hrs-gentamicin pre-exposed Salmonella typhimurium ATCC 14028 assessed as reduction colony forming units at 50 uM incubated for 10 hrs; assay type: functional, Salmonella enterica subsp. enterica serovar Typhimurium; procedure, shortened: as §2
[12] = test system: Salmonella typhimurium; experiment: Bactericidal activity against 2 hrs-gentamicin pre-exposed Salmonella typhimurium ATCC 14028 assessed as reduction colony forming units at 20 uM incubated for 10 hrs relative to marine peptide N6; assay type: functional, Salmonella enterica subsp. enterica serovar Typhimurium; set-up: scale not given: the % may be the effect or the level left; procedure, shortened: as §2
[13] = test system: Salmonella typhimurium; experiment: Bactericidal activity against 2 hrs-gentamicin pre-exposed Salmonella typhimurium ATCC 14028 assessed as reduction colony forming units at 50 uM incubated for 10 hrs relative to marine peptide N6; assay type: functional, Salmonella enterica subsp. enterica serovar Typhimurium; set-up: scale not given: the % may be the effect or the level left; procedure, shortened: as §2
[14] = test system: Salmonella typhimurium; experiment: Antibacterial activity against Salmonella typhimurium ATCC 14028 infected in ICR mouse model of peritonitis assessed as reduction colony forming units in intracellular fluids at 1 umol/kg, ip dosed at 2 hrs post infection and measured after 10 hrs post dose; assay type: functional, Salmonella enterica subsp. enterica serovar Typhimurium
Procedure, shortened: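 Six-week-old female ICR mice (six per group) received ip S. Typhimurium ATCC14028 (5 × 10^5 CFU, 0.5 mL). Peptide was given ip 2 h post-infection and mice were killed 10 h after treatment. Peritoneum was lavaged with 5 mL ice-cold PBS and total CFU counted. For intracellular CFU, pelleted cells were treated with 100 µg/mL gentamicin for 1 h at 37 °C, washed, lysed and plated. PBS served as negative control, ciprofloxacin as positive.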

[15] = test system: Salmonella typhimurium; experiment: Antibacterial activity against Salmonella typhimurium ATCC 14028 infected in ICR mouse model of peritonitis assessed as reduction colony forming units in kidney at 1 to 2 umol/kg, ip dosed at 2 hrs post infection and measured after 10 hrs post dose relative to marine peptide N6; assay type: functional, Salmonella enterica subsp. enterica serovar Typhimurium; set-up: scale not given: the % may be the effect or the level left
Procedure, shortened: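 Female ICR mice, six weeks old (six per group), were infected ip with S. Typhimurium ATCC14028 (5 × 10^5 CFU, 0.5 mL). Peptide was given ip at 1, 1.5 or 2 µmol/kg 2 h post-infection. Mice were killed 10 h after treatment, and kidneys and spleens were homogenized in sterile PBS for CFU counts of translocated bacteria. PBS-treated mice served as negative control, ciprofloxacin-treated mice as positive.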

[16] = test system: Salmonella typhimurium; experiment: Antibacterial activity against Salmonella typhimurium ATCC 14028 infected in ICR mouse model of peritonitis assessed as mouse survival at 1 umol/kg, ip dosed at 0.5 and 8 hrs post infection and measured daily for 7 days

Row | SMILES | MIC [1] [µM] | MIC [2] [µM] | Time [3] | viability at 8 h, 100 µM [4] [%] | hemolysis at 1 h, 100 µM [5] [%] | Drug uptake [6] | Drug uptake [7] [%] | Drug uptake [8] | Drug uptake [9] | Activity [10] [log10CFU] | Activity [11] [log10CFU] | Activity [12] [%] | Activity [13] [%] | Activity [14] [log10CFU] | Activity [15] [%] | Activity [16] [%]
1 | CC(C)[C@@H]1NC(=O)CNC(=O)[C@H](CC(N)=O)NC(=O)[C@H](CCCNC(=N)N)NC(=O)[C@H](Cc2ccc(O)cc2)NC(=O)[C@H](C(C)C)NC(=O)[C@@H](NC(=O)[C@@H](NC(=O)[C@H](CC(N)=O)NC(=O)[C@H](Cc2c[nH]c3ccccc23)NC(=O)[C@H](C)NC(=O)[C@H](Cc2ccccc2)NC(=O)CN)C(C)C)CSSC[C@@H](C(=O)N[C@@H](Cc2cnc[nH]2)C(=O)N[C@@H](CCCNC(=N)N)C(=O)N[C@@H](CCCNC(=N)N)C(=O)N[C@@H](C)C(=O)N[C@@H](CC(N)=O)C(N)=O)NC(=O)[C@H](C(C)C)NC(=O)[C@H](CCCNC(=N)N)NC1=O (H-GFAWNVCVYRNGVRVCHRRAN-NH2; disulfide 7-16) | 0.81 (≈ 2 µg/mL) | 1.62 (≈ 4.01 µg/mL) | <=2 hr | 93.5 | 2.05 | Active | 75.2 | Active | Not Active | 2.01 | 3.13 | 96.3 | 97.6 | 2.22 | 200 | 66.7
2 | CC(C)[C@H](NC(=O)CCCCCN1C(=O)CC(SC[C@H](N)C(=O)N[C@@H](Cc2ccc(O)cc2)C(=O)NCC(=O)N[C@@H](CCCNC(=N)N)C(=O)N[C@@H](CCCCN)C(=O)N[C@@H](CCCCN)C(=O)N[C@@H](CCCNC(=N)N)C(=O)N[C@@H](CCCNC(=N)N)C(=O)N[C@@H](CCC(N)=O)C(=O)N[C@@H](CCCNC(=N)N)C(=O)N[C@@H](CCCNC(=N)N)C(=O)N[C@@H](CCCNC(=N)N)C(=O)O)C1=O)C(=O)N[C@@H](CCCNC(N)=O)C(=O)Nc1ccc(COC(=O)NCC(=O)N[C@@H](Cc2ccccc2)C(=O)N[C@@H](C)C(=O)N[C@@H](Cc2c[nH]c3ccccc23)C(=O)N[C@@H](CC(N)=O)C(=O)N[C@H](C(=O)N[C@H]2CSSC[C@@H](C(=O)N[C@@H](Cc3cnc[nH]3)C(=O)N[C@@H](CCCNC(=N)N)C(=O)N[C@@H](CCCNC(=N)N)C(=O)N[C@@H](C)C(=O)N[C@@H](CC(N)=O)C(=O)O)NC(=O)[C@H](C(C)C)NC(=O)[C@H](CCCNC(=N)N)NC(=O)[C@H](C(C)C)NC(=O)CNC(=O)[C@H](CC(N)=O)NC(=O)[C@H](CCCNC(=N)N)NC(=O)[C@H](Cc3ccc(O)cc3)NC(=O)[C@H](C(C)C)NC2=O)C(C)C)cc1 (some centres not stated) | > 27.2 | 1.7 (≈ 8.05 µg/mL) | <=2 hr | 88.9 | 3.81 | Active | 95.8 | Not Active | Not Active | 1.06 | 2.06 | 67.2 | 76.2 | 1.39 | 81 | 66.7

— ChEMBL document CHEMBL4196141, “Improved Antibacterial Activity of the Marine Peptide N6 against Intracellular Salmonella Typhimurium by Conjugating with the Cell-Penetrating Peptide Tat11 via a Cleavable Linker” (J Med Chem, 2018)
